Screens (PubChem)
CCR6 antag: CCR6 (human) receptor antagonism | AID 493098 | inhibition, % at 20 µM | CHO-K1 CCR6 PathHunter beta-arrestin, luminescence, CCL20-stimulated | P51684 | 0.49% of 340,000 active;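 active = compounds whose inhibition of the agonist-driven luminescence signal at 20 µM reaches about 50%, limit read from the data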;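 note: cells stimulated with CCL20 at 14 nM final; plate controls were DMSO with CCL20 for no effect and DMSO without agonist for full effect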
EBI2 antag: EBI2 (human) antagonism | EBI2 beta-arrestin recruitment, luminescence, 7a,25-OHC stimulated | P32249 | inhibition, % at 5 µM | 0.81% of 360,000 active; in the data active = inhibition above about 38%;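 note: enzyme fragment complementation signal reports receptor beta-arrestin coupling in cells; 0% = agonist plus DMSO wells and 100% = wells without agonist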
Target sequence (P32249 whole entry, looked up, the tested form may be a part): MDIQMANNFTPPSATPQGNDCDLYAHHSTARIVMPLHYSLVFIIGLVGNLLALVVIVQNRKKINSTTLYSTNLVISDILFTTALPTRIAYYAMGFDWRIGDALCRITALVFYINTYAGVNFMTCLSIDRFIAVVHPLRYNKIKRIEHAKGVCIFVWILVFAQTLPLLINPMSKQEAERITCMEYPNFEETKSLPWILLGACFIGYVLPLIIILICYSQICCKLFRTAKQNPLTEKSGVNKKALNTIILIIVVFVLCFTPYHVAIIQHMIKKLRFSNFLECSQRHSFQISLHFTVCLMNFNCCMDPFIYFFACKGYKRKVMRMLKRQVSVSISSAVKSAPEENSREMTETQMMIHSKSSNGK
CXCR6 inh: inhibitors of human CXCR6 receptor; O00574; CHO-K1 PathHunter CXCR6 beta-arrestin, luminescence; inhibition, % at 20 µM; 0.36% of 360,000 active; in the data active = inhibition above about 34%, passing the limit was not always enough;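 note: antagonist mode with CXCL16 agonist at 10 nM final; 0% = 10 nM CXCL16 with DMSO and 100% = unstimulated wells without agonist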
APJ antag: antagonists of human APJ apelin receptor. CHO-K1 APJ beta-arrestin complementation, luminescence. inhibition, % at 20 µM. 0.32% of 330,000 active;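 active = inhibition above about 40% at 20 µM, limit read from the data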;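 note: cells challenged with 10 nM apelin-13 agonist together with compound; plate controls were apelin-13 plus DMSO wells for no effect and DMSO wells lacking apelin-13 for full effect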
APJ ag: activates the human apelin receptor APJ; AID 2520; 0.11% of 330,000 active; CHO-K1 APJ PathHunter beta-arrestin, luminescence; 0% DMSO wells, 100% apelin; activation, % at 20 µM;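 active = activation more than six SD over the plate average, tested at 20 µM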;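 note: 0% = DMSO alone and 100% = apelin-13 at 10 nM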
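Assay system: CHO-K1 APJ beta-arrestin complementation cell line / Compound: single test compound dose, 20 µM final, 1% DMSO / Times: overnight seeding, 90 min compound at 25 °C, 1 h detection / Technique: beta-gal luminescence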
m5-HT2A agonist: agonists of mouse serotonin 5-HT2A receptor (HTR2A). 0.66% of 360,000 active. P35363. CHO-K1 mHTR2A beta-arrestin complementation, luminescence; percent of 30 µM serotonin response. activation, % at 7.6 µM;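 active = activation above a run cutoff, the mean activation of all tested compounds plus 3 SD, cut at about 14% in these data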;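 note: 0% = plate median of compound wells and 100% = 30 µM serotonin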
APJ antag confirm: confirmation of human APJ apelin receptor antagonists; shares compounds with APJ antag; APJ beta-arrestin recruitment, luminescence, antagonist mode; inhibition, % at 20 µM; 66% of 950 active; AID 2766; in the data active = inhibition above about 50%
CXCR6 antag conf: confirmation of human CXCR6 receptor antagonists | shares compounds with CXCR6 inh | CHO-K1 CXCR6 PathHunter beta-arrestin, luminescence | inhibition, % at 20 µM | 65% of 700 active;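 active = mean inhibition over four retests above 40%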;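 note: receptor stimulated with 10 nM CXCL16 agonist; beta-galactosidase fragment complementation upon beta-arrestin recruitment to receptor; plate controls were CXCL16 plus DMSO for no effect and DMSO without CXCL16 for full effect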
Starred values were filed as active, the others as inactive; . = no result given. Hits are enriched below; roughly 2.2% of the tested compounds scored in any of these assays.

SMILES | CCR6 antag | EBI2 antag | CXCR6 inh | APJ antag | APJ ag | m5-HT2A agonist | APJ antag confirm | CXCR6 antag conf
O=C(NCCc1ccccc1)c1cc(S(=O)(=O)N2CCCCC2)c[nH]1 | . | 5 | 7 | . | . | -2 | . | .
FC(F)(F)c1cccc(CN2CCCCCC2)c1 | -2 | 7 | -4 | 8 | -3 | -1 | . | .
COc1cc(/C=C(\C#N)c2nc(-c3cc4ccccc4oc3=O)cs2)ccc1O | 60* | 22 | 49* | 53* | -9 | 5 | 76* | 49*
CCN(C)C1CN(Cc2cn(Cc3cc(C)cc(C)c3)nn2)S(=O)(=O)C1 (centres undefined) | . | -3 | -8 | . | . | 4 | . | .
CN1CCN(C(=O)c2ccc(Cl)cc2)CC1 | 4 | -1 | 4 | -6 | 0 | -6 | . | .
CCn1c(=O)cc(NC2=NCC(C)CN2c2cccc(Cl)c2)n(C)c1=O (centres undefined) | 66* | 33 | 57* | 62* | -10 | -1 | 110* | 59*
CCC(C)c1ccc(O)c(NC(=S)NC(=O)c2cccnc2)c1 (centres undefined) | 87* | 19 | 74* | 67* | -12 | -16 | 131* | 70*
CCCSc1cc(NCCOC(=O)CCC)c([N+](=O)[O-])c2nonc12 | 84* | -5 | 62* | 42* | -4 | 1 | 75* | 72*
Oc1cccc2ccc(/C=C/c3cccs3)nc12 | 72* | 40* | 50* | 53* | -8 | -7 | 51* | 51*
COc1ccc(C(=O)C[C@@H]2OC[C@H](Cc3ccccc3)N2S(=O)(=O)c2ccc(C)cc2)cc1OC | . | 17 | . | . | . | -3 | . | .
Cc1ccsc1/C=C/c1ccc2cccc(O)c2n1 | 74* | 41 | 60* | 46* | -11 | -9 | 41 | 66*
O=C(Nc1ccc2ccccc2c1)C(c1ccc(C(F)(F)F)cc1)n1c(=O)c(-c2cc3ccccc3[nH]2)nc2ccccc21 (centres undefined) | . | -7 | . | . | . | -6 | . | .
O=C(Nc1nc2c(F)cc(F)cc2s1)c1ccccn1 | 79* | 63* | 49* | 80* | -8 | 10 | 84* | 69*
O=C1Nc2ccccc2-n2nnnc2C1N1CCN(CCN2CCOCC2)CC1 (centres undefined) | . | -6 | . | . | . | 0 | . | .
COc1ccc(S(=O)(=O)N2CCC[C@H]2C(=O)N2CCC[C@H]2C(=O)NCc2ccncc2)cc1C | . | -5 | -7 | . | . | 4 | . | .
Cc1c(Nc2cc(Cl)c3nonc3c2[N+](=O)[O-])c(=O)n(-c2ccccc2)n1C | 91* | 61* | 88* | 83* | -7 | -9 | 115* | 105*
COc1cc(/C=C/[N+](=O)[O-])ccc1OC(=O)c1cc2ccccc2oc1=O | 29 | -8 | 76* | 46* | -2 | -8 | 91* | 69*
N#Cc1c([N+](=O)[O-])cc([N+](=O)[O-])cc1S(=O)(=O)Cc1ccccc1 | 106* | 6 | 95* | 64* | -1 | -6 | 61* | 87*
O=C(NC(=S)Nc1ccccc1O)c1cccnc1 | 59* | 6 | 42* | 47* | -8 | -6 | 48 | 43*
COC(=O)c1ccccc1-c1c2ccc(=N)cc-2oc2cc(N)ccc12 | 67* | 21 | 45* | 49* | -9 | -12 | 75* | 62*
COC(=O)[C@]12CCCCC=C1N(CCC1=CCCCC1)C(=O)[C@H](CC(=O)N1CCCCC1)C2 | . | 5 | 0 | . | . | -2 | . | .
COc1cc(S(=O)(=O)NC2CCCC2)ccc1-n1cnnn1 | 19 | -7 | -10 | -1 | 1 | -4 | . | .
COc1cc(/C=C/c2ccc3cccc(OC)c3n2)c(OC(C)=O)c([N+](=O)[O-])c1 | 53* | 29 | 41* | 45* | -8 | 2 | 75* | 44*
O=C(Nc1ccc(F)cc1)C(c1cc2ccccc2o1)N1CCN(C(=O)c2ccco2)CC1 (centres undefined) | . | 3 | . | . | . | 3 | . | .
CCC(=O)OCCNc1cc(Sc2nc3ccccc3s2)c2nonc2c1[N+](=O)[O-] | 109* | 27 | 89* | 68* | -5 | -2 | 86* | 101*
